Measurements as given in the array DNA melting data of Ke et al. (doi:10.1101/2024.01.08.574731).

How the values were obtained:
[1] = folding enthalpy; higher = less favourable; fluorescence melt of hairpins on a sequencing array, two-state fit; settings: sodium 0.088 M
In short: (§1)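 Hairpins were imaged by Cy3 fluorescence on a sequenced MiSeq flow cell with annealed Cy3 and quencher oligos, in 50 mM Na-HEPES pH 8.0, 25 mM NaCl, in 2.5 °C steps up to 60 °C. Bootstrapped two-state fits of normalised signals gave melting temperature and folding enthalpy. Four replicates were combined by inverse variance, and fitted temperatures were raised by 9.35 °C to match UV melts.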

[2] = melting temperature; fluorescence melt of hairpins on a sequencing array, two-state fit, raised by 9.35 °C to match UV melts; settings: sodium 0.088 M
In short: as §1

| Sequence | folding enthalpy [1] [kcal/mol] | Tm [2] [°C] |
| --- | --- | --- |
| GCGGACCCGAAAGGGCGC (((..(((....)))))) | -18 | 59.5 |
| GCGGACGAAAGTCGACGC ((((((....)))..))) | -27.3 | 54.8 |
| GCGGACGCGAAAGCGCGC (((..(((....)))))) | -17.1 | 62 |
| GCGGACGGAAACGTTCGC (((.(((....))).))) | -44.9 | 64.2 |
| GCGGACTCGAAAGAGCGC (((..(((....)))))) | -22.9 | 51 |
| GCGGACTGCCGC ((((....)))) | -24.5 | 54.5 |
| GCGGAGAACCGC ((((....)))) | -22.7 | 51.1 |
| GCGGAGACCGC ((((...)))) | -24.4 | 53.2 |
| GCGGAGCGAAAGCCCGGC ((.(.((....)).).)) | -10.5 | 53.5 |
| GCGGAGCGAAAGCTCGGC ((.((((....)))).)) | -17.8 | 65.1 |
| GCGGAGCGAAAGCTGTGC ((..(((....)))..)) | -14.2 | 51 |
| GCGGAGGCCCGC ((((....)))) | -17.4 | 53.8 |
| GCGGAGGGAAACCCCCAC (.((.((....)).)).) | -7.96 | 22.4 |
| GCGGAGGGAAACCTCCAC (.(((((....))))).) | -15.4 | 45.7 |
| GCGGAGGGAAACCTCTGC ((.((((....)))).)) | -40.3 | 58.2 |
| GCGGATATCCGC ((((....)))) | -33.9 | 56.7 |
| GCGGCAAACCGC ((((....)))) | -27.8 | 55.8 |
| GCGGCAACGAAAGTTCGC (((..(((....)))))) | -21.3 | 45.1 |
| GCGGCACACCGC ((((....)))) | -25.5 | 57.5 |
| GCGGCAGCCGC ((((...)))) | -10.9 | 61.7 |
| GCGGCATACCGC ((((....)))) | -32 | 58.3 |
| GCGGCATCCCGC ((((....)))) | -20.7 | 56.4 |
| GCGGCCCGCCGC ((((....)))) | -16.9 | 68.7 |
| GCGGCCGAAAGGCGTCGC ((((((....)))..))) | -17.4 | 59.3 |

| Sequence | folding enthalpy [1] [kcal/mol] | Tm [2] [°C] |
| --- | --- | --- |
| GCGGCCGAAAGGCTACGC ((((((....)))..))) | -19.6 | 61.1 |
| GCGGCCGAAAGGCTCCGC ((((((....)))..))) | -16.8 | 53.8 |
| GCGGCCGCCCGC ((((....)))) | -17.1 | 63.2 |
| GCGGCGCGAAAGCACTGC ((.(.((....)).).)) | -29 | 54.6 |
| GCGGCGCGAAAGCAGCGC (((..((....))..))) | -27.4 | 68.1 |
| GCGGCGCGAAAGCATCGC (((..((....))..))) | -22.6 | 61.4 |
| GCGGCGCGAAAGCCCAGC ((.(.((....)).).)) | -15.3 | 53 |
| GCGGCGCGAAAGCGTGGC ((..(((....)))..)) | -20.7 | 62 |
| GCGGCGCGAAAGCTACGC (((..((....))..))) | -28.9 | 61.8 |
| GCGGCGCGAAAGCTCAGC ((.(.((....)).).)) | -19.2 | 56.7 |
| GCGGCGCGAAAGCTCTGC ((.(.((....)).).)) | -22.9 | 47.4 |
| GCGGCGGACCGC ((((....)))) | -22.6 | 54.9 |
| GCGGCGGCCGC ((((...)))) | -22.6 | 61.3 |
| GCGGCGTTCCGC ((((....)))) | -14.8 | 54.1 |
| GCGGCTCTCCGC ((((....)))) | -26.3 | 55.6 |
| GCGGCTGGAAACAGCTGC ((.((((....)))).)) | -39.1 | 63.6 |
| GCGGGAACCCGC ((((....)))) | -26 | 67.8 |
| GCGGGACCGAAAGGTCGC (((..(((....)))))) | -11.5 | 56.3 |
| GCGGGAGGAAACCCCCGC (((((.(....).))))) | -37.9 | 60.2 |
| GCGGGAGGAAACTCCTGC ((.((((....)))).)) | -39 | 58.1 |
| GCGGGCGAAAGCCATCGC ((((((....)))..))) | -21.1 | 52.8 |
| GCGGGCGAAAGCCTTCGC ((((((....)))..))) | -15.7 | 50.1 |
| GCGGGCTCCGC ((((...)))) | -21.6 | 58.5 |
